In ChEMBL document CHEMBL1629660, “Pharmacodynamics of tigecycline against phenotypically diverse Staphylococcus aureus isolates in a murine thigh model” (Antimicrob Agents Chemother, 2009):
≈ marks a conversion by molar mass, not a printed value.

How the values were obtained:
[1] = fAUC/MIC in community acquired methicillin-resistant Staphylococcus aureus isolate 147-infected neutropenic ICR mouse at stasis dose; type: functional
Summary of the method: (§1)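 Single-dose serum PK in infected neutropenic mice (sc 6.25–50 mg/kg; HPLC; two-compartment fit; AUC by trapezoidal rule; lower doses simulated). Free fraction from ultrafiltration of spiked mouse serum, in triplicate. Free exposures divided by modal MIC and plotted against 24-h log10 CFU change with a sigmoidal Emax model; EI50, EI80 and stasis values read from the fitted curves.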

Staphylococcus aureus = experiment: Antimicrobial activity against Community-acquired methicillin-resistant Staphylococcus aureus isolate 156 by broth microdilution method; type: functional
Summary of the method: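 Tigecycline MIC by CLSI broth microdilution, run in triplicate; modal MIC reported. Isolates stored at –80°C in double-strength skim milk and subcultured twice on Trypticase soy agar with 5% sheep blood before use.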

[2] = Plasma protein binding in human; type: ADME, cell-free; details: read-out: PPB (converted)
[3] = r2 for fAUC/MIC in hospital-acquired methicillin-resistant Staphylococcus aureus isolate 152-infected neutropenic ICR mouse
[4] = r2 for fCmax/MIC in methicillin-sensitive Staphylococcus aureus ATCC 25923-infected neutropenic ICR mouse
[5] = fAUC/MIC in hospital-acquired methicillin-resistant Staphylococcus aureus isolate 152-infected neutropenic ICR mouse at stasis dose; type: functional; summary of the method: as §1
[6] = r2 of fCmax/MIC in hospital-acquired methicillin-resistant Staphylococcus aureus isolate 152-infected neutropenic ICR mouse

`CN(C)c1cc(NC(=O)CNC(C)(C)C)c(O)c2c1C[C@H]1C[C@H]3[C@H](N(C)C)C(O)=C(C(N)=O)C(=O)[C@@]3(O)C(O)=C1C2=O` [TIGECYCLINE] showed a fAUC/MIC [1] of 1.7, an MIC (Staphylococcus aureus) of 0.125 µg/mL (≈ 0.213 µM) and a fraction unbound [2] of 0.29. For the same compound, the r2 [3] was 0.997, the r2 [4] was 0.508 and the fAUC/MIC [5] was 1.6. The r2 [6] was 0.953.
